Target: human immunoproteasome β5i (Homo sapiens, UniProt P20618+P28062)
Assay: IC50 against β5i
Format: biochemical
Details: relative to the P1-β-Ala parents PKS2251 and PKS2252, respectively
In short: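 Human immunoproteasome β5i activity was read as ac-ANW-AMC hydrolysis, and constitutive β5c activity as suc-LLVY-AMC hydrolysis. IC50s were determined by a previously reported method. Apparent selectivity index = IC50β5c / IC50β5i. Data reported as mean ± SEM.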

SMILES	reduction of potency against β5i [fold]
C[C@H](NC(=O)C[C@H](CC(=O)NC(C)(C)C)NC(=O)CCc1ccccc1)C(=O)NCc1cccc2ccccc12 [PKS2278]	58
Cc1ccc(S(=O)(=O)N[C@H](CC(=O)N[C@@H](C)C(=O)NCc2cccc3ccccc23)CC(=O)NC(C)(C)C)cc1 [PKS2279]	2.5

Same assay, conditions: β5i over β5c

SMILES	SIapp: apparent selectivity index = IC50β5c / IC50β5i
Cc1cc(C(=O)N[C@@H](CC(=O)NC(C)(C)C)C(=O)N[C@@H](C)CC(=O)NCc2cccc3ccccc23)no1 [PKS2249]	465
C[C@@H](CC(=O)NCc1cccc2ccccc12)NC(=O)[C@H](CC(=O)NC(C)(C)C)NC(=O)CCc1ccccc1 [PKS2251]	1333
Cc1ccc(S(=O)(=O)N[C@@H](CC(=O)NC(C)(C)C)C(=O)N[C@@H](C)CC(=O)NCc2cccc3ccccc23)cc1 [PKS2252]	13600
Cc1ccc(S(=O)(=O)N[C@H](CC(=O)N[C@@H](C)C(=O)NCc2cccc3ccccc23)CC(=O)NC(C)(C)C)cc1 [PKS2279]	2521
